For data set [1], the system named is Mycobacterium tuberculosis. Description: Antitubercular activity against Mycobacterium tuberculosis H37Rv.
Another data set concerns Mycobacterium avium. Description: Antitubercular activity against Mycobacterium avium. The class given is functional.
The next data set relates to Mycolicibacterium aurum. Description: Antitubercular activity against Mycobacterium aurum A1. The class given is functional.
Data set [2] concerns Human immunodeficiency virus 1. Description: Antiviral activity against HIV1 3B in human MT4 cells assessed as protection against virus-induced cytopathogenicity by MTT assay. On the set-up: Activity: concentration or dose not given beside the values. The class given is functional, organism-based. The method, boiled down:
(§1)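 MT-4 cells at 6 × 10⁵ cells/ml infected with HIV-1 IIIB or HIV-2 ROD at 100–300 CCID50; compounds in serial five-fold dilutions, triplicate mock- and virus-infected wells. MTT viability read at 540 and 690 nm after 5 days, median OD of three wells; EC50 = 50% protection from viral cytopathic effect.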

Data set [3] has as its system Human immunodeficiency virus 2. Description: Antiviral activity against HIV2 ROD in human MT4 cells assessed as protection against virus-induced cytopathogenicity by MTT assay. It counts as functional, organism-based. Set-up: Activity: concentration or dose not given beside the values. The method, boiled down:
as §1
On the technique in general: Cytopathic effects are the visible damage that an infection or toxin causes in cultured cells.

Data set [4] in a line: Cytotoxicity against human MT4 cells by MTT assay. It counts as cell-based. The procedure, abridged:
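Mock-infected MT-4 cells (6 × 10⁵ cells/ml) with serial five-fold compound dilutions in triplicate; MTT reduction read at 540 and 690 nm after 5 days, median OD of three wells; CC50 = concentration reducing OD540 of mock-infected control by 50%.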

The nature of data set [5]: Cytotoxicity against human HeLa cells. The class given is cell-based. The method, boiled down: (§2)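 Uninfected cell cultures exposed to test compounds alongside antiviral assays; minimum cytotoxic concentration (MCC) = concentration causing a microscopically detectable alteration of cell morphology.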
Data set [6] relates to Vesicular stomatitis virus. Description: Antiviral activity against vesicular stomatitis virus in human HeLa cells assessed as inhibition of virus-induced cytopathogenicity. It counts as functional. The method, boiled down:
(§3)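 Confluent cell monolayers (E6SM, HEL, HeLa or Vero, per line) inoculated with 100 CCID50 virus; 1 h adsorption, residual virus removed, then incubated with compound at 400, 200, 100 … µg/ml. Cytopathicity scored once complete in untreated virus controls; MIC = concentration inhibiting virus-induced cytopathicity.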

Data set [7] concerns Coxsackievirus B4. Description: Antiviral activity against Coxsackie virus B4 in human HeLa cells assessed as inhibition of virus-induced cytopathogenicity. The class given is functional. Conditions: Enterovirus B. The procedure, abridged: as §3
Data set [8] concerns Respiratory syncytial virus. Description: Antiviral activity against respiratory syncytial virus in human HeLa cells assessed as inhibition of virus-induced cytopathogenicity. It counts as functional. The method, boiled down:
as §3

A short description of data set [9]: Cytotoxicity against human E6SM cells. It counts as cell-based. The conditions noted are these: E6SM cells. The method, boiled down:
as §2

A short description of data set [10]: Cytotoxicity against human HEL cells assessed as alteration of cell morphology. The class given is cell-based. The method, boiled down:
as §2

The subject of data set [11] is Human alphaherpesvirus 1. Description: Antiviral activity against HSV1 KOS in human E6SM cells assessed as reduction of virus-induced cytopathogenicity. Conditions: Human alphaherpesvirus 1, KOS. The class given is functional. The procedure, abridged: as §3
The test system of data set [12] is Human alphaherpesvirus 1. Description: Antiviral activity against HSV1 KOS in human HEL cells assessed as reduction of virus-induced cytopathogenicity. Conditions: Human alphaherpesvirus 1, KOS. The class given is functional. The procedure, abridged:
as §3

Data set [13] deals with Human alphaherpesvirus 2. Description: Antiviral activity against HSV2 G in human E6SM cells assessed as reduction of virus-induced cytopathogenicity. The class given is functional. Conditions: Human alphaherpesvirus 2, G. The procedure, abridged:
as §3

Data set [14] concerns Human alphaherpesvirus 2. Description: Antiviral activity against HSV2 G in human HEL cells assessed as reduction of virus-induced cytopathogenicity. It counts as functional. Conditions: Human alphaherpesvirus 2, G. The procedure, abridged: as §3
The test system of data set [15] is Vesicular stomatitis virus. Description: Antiviral activity against in Vesicular stomatitis virus in human E6SM cells assessed as reduction of virus-induced cytopathogenicity. It counts as functional. The procedure, abridged:
as §3

Data set [16] relates to Vesicular stomatitis virus. Description: Antiviral activity against in Vesicular stomatitis virus in human HEL cells assessed as reduction of virus-induced cytopathogenicity. The class given is functional. The procedure, abridged: as §3
Data set [17] deals with Human alphaherpesvirus 1. Description: Antiviral activity against thymidine kinase deficient and acyclovir resistant HSV1 KOS in human E6SM cells assessed as reduction of virus-induced cytopathogenicity. It counts as functional. Conditions: Human alphaherpesvirus 1, KOS. The procedure, abridged:
as §3

Data set [18] deals with Human alphaherpesvirus 1. Description: Antiviral activity against thymidine kinase deficient and acyclovir resistant HSV1 KOS in human HEL cells assessed as reduction of virus-induced cytopathogenicity. The class given is functional. The conditions noted are these: Human alphaherpesvirus 1, KOS. The method, boiled down: as §3
Another data set relates to Vero. Description: Cytotoxicity against african green monkey Vero cells. It counts as cell-based. The conditions noted are these: chlorocebus sabaeus. The method, boiled down: as §2
The subject of data set [19] is Coxsackievirus B4. Description: Antiviral activity against Coxsackie virus B4 in african green monkey Vero cells assessed as reduction of virus-induced cytopathogenicity. It counts as functional. The conditions noted are these: Enterovirus B. The method, boiled down: as §3
Another data set deals with Punta Toro virus. Description: Antiviral activity against Punta Toro virus in african green monkey Vero cells assessed as reduction of virus-induced cytopathogenicity. It counts as functional. The method, boiled down:
as §3

For data set [20], the system named is Human betaherpesvirus 5. Description: Antiviral activity against human cytomegalovirus AD169 infected HEL cells assessed as reduction in virus plaque formation. It counts as functional, organism-based. The conditions noted are these: Human betaherpesvirus 5, AD169, HEL.
The test system of data set [21] is Human betaherpesvirus 5. Description: Antiviral activity against human cytomegalovirus Davis infected HEL cells assessed as reduction in virus plaque formation. Conditions: Human betaherpesvirus 5, Davis. The class given is functional, organism-based.
The test system of data set [22] is Human alphaherpesvirus 3. Description: Antiviral activity against TK+ VZV OKA infected HEL cells assessed as reduction in virus plaque formation. The class given is functional, organism-based. The conditions noted are these: Human alphaherpesvirus 3, OKA.
Data set [23] deals with Human alphaherpesvirus 3. Description: Antiviral activity against TK- VZV 07/1 infected HEL cells assessed as reduction in virus plaque formation. The class given is functional, organism-based. The conditions noted are these: Human alphaherpesvirus 3, 07/1, HEL.
For data set [24], the system named is Mycobacterium tuberculosis. Description: Antitubercular activity against Mycobacterium tuberculosis H37Rv at 6.25 ug/ml by MABA assay. The class given is functional. For orientation: The colour change of resazurin is a common sign of viable cells or microbes.
Another data set relates to Human respirovirus 3. Description: Antiviral activity against Parainfluenza 3 virus in african green monkey Vero cells assessed as reduction of virus-induced cytopathogenicity. It counts as functional. The method, boiled down:
as §3

For data set [25], the system named is Mammalian orthoreovirus 1. Description: Antiviral activity against Reo virus 1 in african green monkey Vero cells assessed as reduction of virus-induced cytopathogenicity. The class given is functional. The method, boiled down: as §3
In a further data set the test system is Sindbis virus. Description: Antiviral activity against Sindbis virus in african green monkey Vero cells assessed as reduction of virus-induced cytopathogenicity. The class given is functional. The procedure, abridged: as §3
A short description of data set [26]: Cytotoxicity against human HEL cells assessed as reduction of cell growth. The class given is cell-based. The procedure, abridged: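 HEL cells; CC50 = compound concentration reducing cell growth by 50%.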

Usually IC50 stands for the point on the concentration scale where inhibition reaches its midpoint. Usually CC50 stands for the concentration giving 50% cytotoxicity. As usually defined, the EC50 is the concentration that produces a half-maximal response. Usually inhibition stands for how much of the control response was suppressed.

The structures appear in SMILES notation. Values after ≈ are worked out from the molar mass of the structure shown.

Regarding `CC(C)CCOc1ccc(NC(=S)Nc2ccc(OCCC(C)C)cc2)cc1` [TIOCARLIDE], the values for the MIC (in data set [1]; in the data set with Mycobacterium avium; in the data set on Mycolicibacterium aurum) were 2.5 µg/mL (≈ 6.24 µM), 2 µg/mL (≈ 4.99 µM) and 2 µg/mL (≈ 4.99 µM), respectively.

Turning to `C=CCNC(=S)Nc1ccc(OCc2n[nH]c(=S)n2CC)cc1`, the Activity in data set [2] turned out to be 3%; in data set [3], 2%; in the data set with Vero it was 400 µg/mL. Besides, the IC50 in data set [2] (Human immunodeficiency virus 1, 3B, MT4) is over 72.3 µg/mL; in data set [3] (Human immunodeficiency virus 2, ROD, MT4), over 71.4 µg/mL. Besides, the CC50 in [4] was 75.9 µg/mL (≈ 217 µM); in [26], over 50 µg/mL. In addition, the MCC in data set [5] was 400 µg/mL; in data set [9] it was over 400 µg/mL; in data set [10] it was over 400 µg/mL. For the same compound, the MIC in [6] is over 80 µg/mL; in the data set on Coxsackievirus B4 [7], over 80 µg/mL; in [8] it was over 80 µg/mL; in the data set on Human alphaherpesvirus 1 [11], over 400 µg/mL; in the data set on Human alphaherpesvirus 1 [12], over 400 µg/mL; in the data set with Human alphaherpesvirus 2 [13], 240 µg/mL (≈ 687 µM). For the same compound, the MIC in the data set on Human alphaherpesvirus 2 [14] is 240 µg/mL (≈ 687 µM); in [15], over 400 µg/mL; in [16], over 400 µg/mL; in the data set on Human alphaherpesvirus 1 [17] it was 240 µg/mL (≈ 687 µM); in the data set with Human alphaherpesvirus 1 [18], 240 µg/mL (≈ 687 µM); in the data set on Coxsackievirus B4 [19], 48 µg/mL (≈ 137 µM). For the same compound, the MIC in the data set with Punta Toro virus was over 80 µg/mL; with Human respirovirus 3, over 80 µg/mL; in data set [25] it was over 80 µg/mL; in the data set with Sindbis virus, 48 µg/mL (≈ 137 µM). Also, the EC50 is 45 µg/mL (≈ 129 µM) in the data set on Human betaherpesvirus 5 [20], 45 µg/mL (≈ 129 µM) in the data set on Human betaherpesvirus 5 [21], 41 µg/mL (≈ 117 µM) with Human alphaherpesvirus 3 [22] and 42 µg/mL (≈ 120 µM) in the data set on Human alphaherpesvirus 3 [23]. In addition, the inhibition at 6.25 µg/mL in [24] amounted to 75%.

Source of the values: ChEMBL document CHEMBL1149790, “Synthesis of some novel thiourea derivatives obtained from 5-[(4-aminophenoxy)methyl]-4-alkyl/aryl-2,4-dihydro-3H-1,2,4-triazole-3-thiones and evaluation as antiviral/anti-HIV and anti-tuberculosis agents” (Eur J Med Chem, 2008).
